7 compounds from ChEMBL document CHEMBL4725436, “Gibberellin JRA-003: A Selective Inhibitor of Nuclear Translocation of IKKα” (ACS Med Chem Lett, 2020) can be followed below.

Some results are limits rather than exact numbers.

The nature of test [1]: Inhibition of IKKalpha/IKKbeta in human HEK293T cells transfected with firefly luciferase gene assessed as inhibition of TNF-alpha-stimulated NF-kappaB signalling preincubated for 1 hr followed by TNF alpha stimulation measured after 3 hrs by luciferase reporter gene assay. In kind it is cell-based. Particulars: HEK-293T. The method in brief:
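Commercial NF-κB-driven luciferase reporter assay in HEK 293T cells stimulated with TNFα. EC50 was derived from the luminescence readout.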

Test [2] relates to HCC1599. Description: Cytotoxicity against human HCC1599 cells assessed as reduction in cell viability measured after 24 hrs by CellTiter-Glo luminescent assay. Particulars: HCC1599, 24 h. In kind it is functional, cell-based. The method in brief: (§1)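 High-throughput viability screen of test agents across a panel of 22 cancerous and noncancerous human cell lines. Viability was read by CellTiter-Glo luminescence.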
For orientation: ATP-based viability assays read luminescence as a measure of living cells.

In test [3] the test system is NCI-H446. Briefly: Cytotoxicity against human NCI-H446 cells assessed as reduction in cell viability measured after 24 hrs by CellTiter-Glo luminescent assay. Conditions: NCI-H446, 24 h. The format is functional, cell-based. The method in brief: as §1
The test system of test [4] is HEK-293T. Briefly: Cytotoxicity against human HEK293T cells assessed as reduction in cell viability measured after 24 hrs by CellTiter-Glo luminescent assay. The format is cell-based. The method in brief:
as §1

Test [5] has as its system PSN1. Description: Cytotoxicity against human PSN1 cells assessed as reduction in cell viability measured after 24 hrs by CellTiter-Glo luminescent assay. In kind it is functional, cell-based. Particulars: PSN1, 24 h. The method in brief: as §1
In test [6] the test system is RCK8. Description: Cytotoxicity against human RC-K8 cells assessed as reduction in cell viability measured after 24 hrs by CellTiter-Glo luminescent assay. Conditions: RCK8, 24 h. The format is functional, cell-based. The method in brief: as §1
A short description of test [7]: Cytotoxicity against human Hs895T cells assessed as reduction in cell viability measured after 24 hrs by CellTiter-Glo luminescent assay. In kind it is functional, cell-based. The method in brief:
as §1

Test [8] can be described thus: Cytotoxicity against human Hs888Lu cells assessed as reduction in cell viability measured after 24 hrs by CellTiter-Glo luminescent assay. In kind it is cell-based. The method in brief: as §1
Test [9] in a line: Cytotoxicity against human Hs895SK cells assessed as reduction in cell viability measured after 24 hrs by CellTiter-Glo luminescent assay. The format is cell-based. Conditions: Hs 895.Sk. The method in brief: as §1
The test system of test [10] is CA46. Briefly: Cytotoxicity against human CA46 cells assessed as reduction in cell viability measured after 24 hrs by CellTiter-Glo luminescent assay. The format is functional, cell-based. Conditions: CA46, 24 h. The method in brief: as §1
For test [11], the system named is SUD4. Description: Cytotoxicity against human SU-DHL-4 cells assessed as reduction in cell viability measured after 24 hrs by CellTiter-Glo luminescent assay. In kind it is functional, cell-based. Particulars: SU-DHL-4, 24 h. The method in brief:
as §1

Test [12] deals with Hs-578T. Description: Cytotoxicity against human Hs-578T cells assessed as reduction in cell viability measured after 24 hrs by CellTiter-Glo luminescent assay. In kind it is functional, cell-based. The method in brief: as §1
Test [13] is described as follows: Cytotoxicity against human Hs578Bst cells assessed as reduction in cell viability measured after 24 hrs by CellTiter-Glo luminescent assay. In kind it is cell-based. The method in brief:
as §1

What is called EC50 is the concentration giving half of the maximal effect. As usually defined, the IC50 is the concentration at which inhibition is half-maximal.

For the compound `C=C1C(=O)[C@@]2(C)CC[C@H]3c4cccc(C)c4[C@H](C(=O)OC)[C@@]13C2`, the EC50 is 22 µM in test [1]; 1400 nM in test [2]; 2100 nM in [3]; 2.9 µM in test [4]; 970 nM in test [6]; 2500 nM in test [10]. Also, the EC50 in test [11] worked out at 620 nM; in [12], 5.2 µM; in [13], 10 µM. Besides, the half-inhibitory concentration (IC50) in test [5], in test [7], in [8] and in test [9] was more than 10 µM in each case.

With `C=C1C(=O)[C@]23C[C@@]1(O)CC[C@H]2[C@@]12C=CC(=O)[C@@](C)(C(=O)O1)[C@H]2[C@@H]3C(=O)OC`, the EC50 in [1] is 1.7 µM; in [2], 830 nM; in [3] it was less than 40 nM; in [4], 7.1 µM; in test [6], 72 nM; in test [10], 880 nM. In addition, the EC50 in test [11] is less than 40 nM; in test [12] it was 5.2 µM. Besides, the IC50 in test [5], in test [7], in test [8], in [9] and in test [13] was more than 10 µM in each case.

In the case of `COC(=O)/C=C/Oc1ccc2c(c1C)[C@H](C(=O)OC)[C@@]13CC(=O)[C@@](C)(CC[C@@H]21)C3`, the EC50 in test [1] is more than 100 µM. Also, the IC50 in test [2], in test [3], in test [4], in [5], in test [6] and in [7] was more than 10 µM in each case. In addition, the IC50 in test [8], in [9], in test [10], in test [11], in [12] and in test [13] was more than 10 µM throughout.

`COC(=O)[C@H]1c2c(cc3ccoc3c2C)[C@@H]2CC[C@@]3(C)C[C@]21CC3=O`: the EC50 in test [1] was more than 100 µM. In addition, the IC50 in test [2], in test [3], in [4], in [5], in [6] and in [7] was more than 10 µM throughout. Also, the 50% inhibitory concentration (IC50) in test [8], in test [9], in test [10], in test [11], in test [12] and in test [13] was more than 10 µM in each case.

For `C=C1C[C@]23C[C@@]1(O)CC[C@@H]2c1cccc(C)c1[C@@H]3C(=O)OC`, the concentration giving a half-maximal response (EC50) in test [1] is more than 100 µM. Further, the half-inhibitory concentration (IC50) in test [2], in test [3], in [4], in test [5], in [6] and in test [7] was more than 10 µM each time. Further, the 50% inhibitory concentration (IC50) in test [8], in test [9], in test [10], in test [11], in [12] and in test [13] was more than 10 µM throughout.

On to `C=C1[C@@H](O)[C@]23C[C@@]1(O)CC[C@@H]2c1cccc(C)c1[C@@H]3C(=O)OC`, for which the EC50 in test [1] is more than 100 µM. The IC50 in test [2], in test [3], in [4], in test [5], in test [6] and in [7] was more than 10 µM each time. Moreover, the IC50 in test [8], in test [9], in test [10], in test [11], in test [12] and in test [13] was more than 10 µM each time.

As for `C=C1C(=O)[C@@]2(C)CC[C@@H]3c4cccc(C)c4[C@H](C(=O)OC)[C@@]13C2`, the EC50 in [1] came out at 55 µM; in test [2], 1100 nM; in test [3] it was 2900 nM; in [6] it was 1900 nM; in test [9], 9.5 µM; in test [10], 460 nM. Further, the EC50 is 690 nM in test [11] and 4.8 µM in test [12]. Also, the IC50 in test [4], in test [5], in [7], in test [8] and in test [13] was more than 10 µM throughout.
